Assay results reported in ChEMBL document CHEMBL2016441, “Discovery and structural development of small molecules that enhance transport activity of bile salt export pump mutant associated with progressive familial intrahepatic cholestasis type 2” (Bioorg Med Chem, 2012).

Tests used:
Bile salt export pump [1] = target: T1, Bile salt export pump (Homo sapiens, UniProt O95342, E297G); assay: (§1) Restoration of human BSEP E297G mutant trafficking to cell membrane in MDCK2 cells co-expressing NTCP assessed as increase in [3H]taurocholate transport measuring apparent efflux clearance across the apical membrane at 1 mM preincubated for 24 hrs prior incubation with [3H]taurocholate measured after 2 hrs by transcellular transport assay relative to control; format: cell-based; details: mdck2, 2 h, 1000 µM
Summary of the method: (§2)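 MDCK II cells grown 2 days on Transwell inserts, then infected with E297G BSEP or GFP adenovirus (50 MOI). Compounds added 24 h later for 24 h. [3H]TC added basally. PS_apical is the steady-state transcellular rate over 2 h divided by the cellular [3H]TC concentration at 2 h. Mean ± SE of triplicates.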

Bile salt export pump [2] = target: T1, Bile salt export pump; assay: Restoration of human BSEP E297G mutant trafficking to cell membrane in MDCK2 cells co-expressing NTCP assessed as accumulation of [3H]taurocholate at 10 uM preincubated for 24 hrs prior incubation with [3H]taurocholate measured after 2 hrs by liquid scintillation counting; format: cell membranes; details: mdck2, 2 h
Summary of the method: (§3)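 Human WT or E297G BSEP delivered by recombinant adenovirus (50 MOI) into MDCK II cells on 24-well plates, 1 day after seeding. GFP adenovirus serves as control. Compounds added 24 h post-infection for 24 h. Cells washed with Krebs–Henseleit buffer pH 7.4, then incubated with [3H]TC for 2 h and washed with ice-cold buffer. Lysed in 2 N HCl, neutralized with NaOH, counted by scintillation. Read-out is the BSEP/GFP accumulation ratio.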

Bile salt export pump [3] = target: T1, Bile salt export pump; assay: Restoration of human BSEP E297G mutant trafficking to cell membrane in MDCK2 cells co-expressing NTCP assessed as decrease in [3H]taurocholate accumulation preincubated for 24 hrs prior incubation with [3H]taurocholate measured after 2 hrs by liquid scintillation counting; format: cell membranes; details: mdck2, 2 h; summary of the method: as §3
Bile salt export pump [4] = target: T1, Bile salt export pump; assay: as §1, with “10 uM” for “1 mM”; format: cell-based; details: mdck2, 2 h; summary of the method: as §2
Bile salt export pump [5] = target: T1, Bile salt export pump; assay: Restoration of human BSEP E297G mutant trafficking to cell membrane in MDCK2 cells co-expressing NTCP assessed as accumulation of [3H]taurocholate at 100 uM preincubated for 24 hrs prior incubation with [3H]taurocholate measured after 2 hrs by liquid scintillation counting; format: cell membranes; details: mdck2, 2 h
Bile salt export pump [6] = target: Bile salt export pump (Homo sapiens, UniProt O95342); assay: Restoration of wild type human BSEP trafficking to cell membrane in MDCK2 cells co-expressing NTCP assessed as decrease in [3H]taurocholate accumulation at 10 to 100 uM preincubated for 24 hrs prior incubation with [3H]taurocholate measured after 2 hrs by liquid scintillation counting; format: cell membranes; details: mdck2, 2 h; summary of the method: as §3
Sequence of Bile salt export pump (Homo sapiens, UniProt O95342) (O95342 whole entry): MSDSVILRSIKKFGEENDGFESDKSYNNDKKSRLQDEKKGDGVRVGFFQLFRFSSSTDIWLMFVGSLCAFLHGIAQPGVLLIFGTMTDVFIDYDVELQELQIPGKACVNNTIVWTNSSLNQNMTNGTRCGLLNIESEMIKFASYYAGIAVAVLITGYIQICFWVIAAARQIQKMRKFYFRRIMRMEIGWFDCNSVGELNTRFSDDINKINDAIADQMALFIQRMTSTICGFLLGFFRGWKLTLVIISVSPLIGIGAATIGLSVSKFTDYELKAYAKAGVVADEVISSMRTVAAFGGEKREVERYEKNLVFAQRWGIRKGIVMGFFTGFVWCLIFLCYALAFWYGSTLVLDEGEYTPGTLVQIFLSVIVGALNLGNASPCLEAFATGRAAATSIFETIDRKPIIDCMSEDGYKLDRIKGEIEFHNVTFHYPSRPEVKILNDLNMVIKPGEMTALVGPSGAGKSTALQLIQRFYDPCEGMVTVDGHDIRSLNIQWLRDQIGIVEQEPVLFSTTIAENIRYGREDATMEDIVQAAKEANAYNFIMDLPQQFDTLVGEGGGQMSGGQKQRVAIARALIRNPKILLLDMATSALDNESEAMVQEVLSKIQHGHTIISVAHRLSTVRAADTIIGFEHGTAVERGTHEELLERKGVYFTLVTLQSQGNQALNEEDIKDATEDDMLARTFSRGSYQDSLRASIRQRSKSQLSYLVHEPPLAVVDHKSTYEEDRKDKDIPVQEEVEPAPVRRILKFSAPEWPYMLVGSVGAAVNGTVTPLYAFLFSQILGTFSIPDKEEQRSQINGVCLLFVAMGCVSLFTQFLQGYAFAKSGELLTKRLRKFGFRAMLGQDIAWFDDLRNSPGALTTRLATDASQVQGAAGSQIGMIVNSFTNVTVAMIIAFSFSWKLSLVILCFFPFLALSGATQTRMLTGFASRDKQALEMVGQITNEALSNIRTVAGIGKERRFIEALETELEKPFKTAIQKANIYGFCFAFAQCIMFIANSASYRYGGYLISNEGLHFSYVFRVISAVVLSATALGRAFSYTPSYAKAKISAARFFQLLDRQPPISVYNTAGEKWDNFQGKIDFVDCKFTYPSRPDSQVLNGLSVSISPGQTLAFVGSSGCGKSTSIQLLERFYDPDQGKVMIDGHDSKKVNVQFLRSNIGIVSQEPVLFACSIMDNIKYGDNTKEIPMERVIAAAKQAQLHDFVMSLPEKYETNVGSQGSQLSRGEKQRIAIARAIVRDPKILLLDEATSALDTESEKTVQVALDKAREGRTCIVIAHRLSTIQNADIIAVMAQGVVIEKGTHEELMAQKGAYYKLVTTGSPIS

T1 sequence (O95342 whole entry E297G): as the sequence (O95342 whole entry) above, with E297G counted along it

Structure (SMILES) | Activity (Bile salt export pump [2]) [%] | also measured
O=C(O)CCCc1ccccc1 |  | fold change (FC) (Bile salt export pump [1]): 3
CCCCN(C(=O)c1ccc(OCc2c(-c3c(Cl)cccc3Cl)noc2C(C)C)cc1Cl)c1cccc(C(=O)O)c1 | 49 | 
CC(C)c1onc(-c2c(Cl)cccc2Cl)c1COc1ccc(C(=O)N(c2cccc(C(=O)O)c2)c2cccc3ccccc23)c(Cl)c1 | 59 | 
CC(C)c1onc(-c2c(Cl)cccc2Cl)c1COc1ccc(C(=O)N(c2cccc(C(=O)O)c2)c2ccc3ccccc3c2)c(Cl)c1 | 70 | 
CC(C)c1onc(-c2ccccc2)c1COc1ccc(C(=O)N(Cc2ccccc2)c2cccc(C(=O)O)c2)c(Cl)c1 | 64 | 
CC(C)c1onc(-c2c(Cl)cccc2Cl)c1COc1ccc(C(=O)N(Cc2ccccc2)c2cccc(C(=O)O)c2)cc1 | 85 | 
Cc1cccc(C)c1-c1noc(C(C)C)c1COc1ccc(C(=O)N(Cc2ccccc2)c2cccc(C(=O)O)c2)c(Cl)c1 | 93 | 
CC(C)c1onc(-c2c(Cl)cccc2Cl)c1COc1ccc(C(=O)N(Cc2ccccc2)c2ccccc2C(=O)O)c(Cl)c1 | 80 | 
CC(C)c1onc(-c2c(Cl)cccc2Cl)c1COc1ccc(C(=O)N(Cc2ccccc2)c2ccc(C(=O)O)cc2)c(Cl)c1 | 35 | 
COC(=O)c1cccc(N(Cc2ccccc2)C(=O)c2ccc(OCc3c(-c4c(Cl)cccc4Cl)noc3C(C)C)cc2Cl)c1 | 93 | 
CC(C)c1onc(-c2c(Cl)cccc2Cl)c1COc1ccc(/C=C/c2cccc(C(=O)O)c2)c(Cl)c1 | 33 | Activity (Bile salt export pump [3]): Dose-dependent effect
CC(C)c1onc(-c2c(Cl)cccc2Cl)c1COc1ccc(C(=O)Nc2cccc(C(=O)O)c2)c(Cl)c1 | 111 | 
CC(C)c1onc(-c2c(Cl)cccc2Cl)c1COc1ccc(C(=O)N(Cc2ccccc2)c2cccc(C(=O)O)c2)c(Cl)c1 | 31 | Activity (Bile salt export pump [3]): Dose-dependent effect; fold change (FC) (Bile salt export pump [4]): 7
CC(C)c1onc(-c2c(Cl)cccc2Cl)c1COc1ccc(C(=O)N(CCc2ccccc2)c2cccc(C(=O)O)c2)c(Cl)c1 | 53 | 
CC(C)c1onc(-c2c(Cl)cccc2Cl)c1COc1ccc(C(=O)N(C)c2cccc(C(=O)O)c2)c(Cl)c1 | 66 | 
C[C@H](CCC(=O)O)[C@H]1CC[C@H]2[C@@H]3[C@H](O)C[C@@H]4C[C@H](O)CC[C@]4(C)[C@H]3CC[C@]12C [CHENODIOL] | 50 | Activity (Bile salt export pump [5]): 46%
C[C@H](CCC(=O)O)[C@H]1CC[C@H]2[C@@H]3[C@H](O)C[C@@H]4C[C@H](O)CC[C@]4(C)[C@H]3C[C@H](O)[C@]12C [CHOLIC ACID] | 73 | Activity (Bile salt export pump [5]): 40%; Activity (Bile salt export pump [6]): Active
C[C@H](CCC(=O)O)[C@H]1CC[C@H]2[C@@H]3CC[C@@H]4C[C@H](O)CC[C@]4(C)[C@H]3C[C@H](O)[C@]12C [DEOXYCHOLIC ACID] |  | Activity (Bile salt export pump [5]): 65%
C[C@H](CCC(=O)NCC(=O)O)[C@H]1CC[C@H]2[C@@H]3[C@H](O)C[C@@H]4C[C@H](O)CC[C@]4(C)[C@H]3C[C@H](O)[C@]12C [GLYCOCHOLIC ACID] |  | Activity (Bile salt export pump [5]): 108%
C[C@H](CCC(=O)O)[C@H]1CC[C@H]2[C@@H]3[C@@H](O)C[C@@H]4C[C@H](O)CC[C@]4(C)[C@H]3CC[C@]12C [URSODIOL] | 76 | Activity (Bile salt export pump [5]): 43%
